TAAR1 agonist – human TAAR1 agonists, primary screen, Fluo-8 calcium fluorescence, CHO RD-HGA16 cells; actives 0.99% (n = 360,000); Trace amine-associated receptor 1 (Homo sapiens), Q96RJ0; vehicle wells 0%, saturating PEA agonist 100%; activation, % at 3 µM;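 active = activation above the mean activation of all test compounds in the run plus 3 SD, cut at about 38% in these data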
Target sequence (Q96RJ0 whole entry, looked up): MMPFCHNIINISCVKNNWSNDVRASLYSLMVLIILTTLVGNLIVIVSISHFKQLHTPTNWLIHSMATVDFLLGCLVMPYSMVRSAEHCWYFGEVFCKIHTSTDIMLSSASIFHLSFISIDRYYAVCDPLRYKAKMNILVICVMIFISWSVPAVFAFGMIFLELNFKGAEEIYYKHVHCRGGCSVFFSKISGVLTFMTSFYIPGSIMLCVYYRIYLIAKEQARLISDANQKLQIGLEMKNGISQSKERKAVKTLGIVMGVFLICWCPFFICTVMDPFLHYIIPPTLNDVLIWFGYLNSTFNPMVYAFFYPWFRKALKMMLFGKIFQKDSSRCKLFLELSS
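test system = CHO RD-HGA16 cells carrying human TAAR1 plus Gα16 | schedule = 17-24 h seeding, 75 min 37 °C dye, 30 min RT | compound dosing = 3 µM single concentration | control set = DMSO and PEA EC100 | replicates = n 1 | signal = Fluo-8 fluorescence, 5 s baseline then 140 s kinetic read | measure = percent activation vs PEA EC100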
OX1R antag-1 – antagonists of human orexin 1 receptor (OX1R) | Orexin/Hypocretin receptor type 1 (Homo sapiens), O43613 | OX1R-expressing cells, FRET antagonist read-out | inhibition, % at 6.6 µM | AID 485270, 2010 | actives 1.8% (n = 330,000); in the data active = inhibition mostly above about 38%, no sharp cut-off; inactive = mostly below about 40%;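 also: 0% = agonist challenge alone and 100% = reference antagonist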
CHO parental Ca – ATP-evoked calcium signal inhibitors, parental CHO, primary screen, counter-screen for OX1R antagonist project, cell-based, fluorescence, Fluo-8 calcium dye | parental CHO-K1, ATP-induced calcium, Fluo-8 fluorescence | inhibition, % at 5.6 µM | actives 0.63% (n = 330,000) | AID 463079, 2010;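 active = inhibition above that plate's mean sample inhibition plus 3 SD, cut at about 26% in these data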;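 also: 0% = ATP-challenged DMSO wells and 100% = DMSO wells without ATP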
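material = parental CHO cells | also added = ATP as calcium-mobilizing challenge | dosing = single point at 5.6 µM | detection = intracellular calcium via Fluo-8 no-wash fluorescent dye | read-out = % inhibition | benchmarks = low control ATP plus DMSO, high control DMSO only | repeats = one well per compound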
TAAR1 antag – human TAAR1 antagonists, primary screen, Fluo-8 calcium fluorescence, CHO RD-HGA16 cells | Trace amine-associated receptor 1 (Homo sapiens), Q96RJ0 | antagonist | inhibition, % at 3 µM | actives 1.5% (n = 360,000) | AID 624466, 2012;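 active = inhibition above a per-plate cutoff, the mean inhibition of test compounds on that plate plus 3 SD, cut at about 49% in these data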;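 also: 0% = DMSO plus EC80 beta-PEA response and 100% = DMSO alone without agonist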
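Assay system: CHO-derived RD-HGA16 cells stably expressing human TAAR1 plus Gα16. Timing: 140 s kinetic read after compound, 140 s after agonist. Technique: kinetic Fluo-8 calcium fluorescence measurement. Measure: % inhibition of agonist calcium response.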
OX1R antag-2 – OX1R (HCRTR1) antagonists, primary screen, fluorescence, CHO/OX1R cells, Fluo-8 calcium, orexin A. AID 434989, 2010. Orexin/Hypocretin receptor type 1 (Homo sapiens), O43613. Fluo-8 calcium fluorescence. actives 0.43% (n = 330,000). inhibition, % at 5 µM;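 active = inhibition above its plate's threshold, mean inhibition of all tested compounds on the plate plus 3 SD, cut at about 37% in these data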;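 also: 0% = orexin A challenge wells and 100% = SB-334867-A antagonist wells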
GPR7 antagonist – GPR7 receptor antagonists, primary screen, cell-based, fluorescence, single concentration. AID 1861, 2009. Neuropeptides B/W receptor type 1 (Homo sapiens), P48145. inhibition, % at 4.4 µM. actives 1.1% (n = 290,000). GPR7-expressing cells, fluorescence antagonist assay; in the data active = inhibition above about 16%, passing the limit was not always enough;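 also: cells stimulated with the agonist NPW; 0% = agonist with vehicle and 100% = vehicle without agonist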
* = called active by the depositor; x = no result shown. In the library only some 4.6% were active in any assay of this set; here they are far more common.

SMILES	TAAR1 agonist	OX1R antag-1	CHO parental Ca	TAAR1 antag	OX1R antag-2	GPR7 antagonist
O=C(Nc1ccccc1F)c1ccc([N+](=O)[O-])s1	2	38*	2	13	-2	3
Cc1cccn2c(=O)c3cc(C(=O)NCC4CCCO4)c(=N)n(C4CCCCC4)c3nc12 (centres undefined)	-1	44*	-24	-12	-22	-1
COc1c(C)cccc1C(=O)Nc1ccc(N2CCN(C(=O)c3ccccc3C)CC2)cc1	11	6	-24	55*	-22	16
O=C(COC(=O)c1n[nH]c2ccccc12)NC1CCCCC1	2	6	-11	8	-8	x
FC(F)(F)c1cccc(NC(=S)NCc2ccc(Cl)cc2)c1	23	19	10	6	8	28*
COc1ccc(Br)cc1CN(C)C(=O)c1ccccc1SCC(=O)N1CCCC1	7	x	x	2	x	x
COc1cc([N+](=O)[O-])ccc1NC(=O)Nn1cnnc1	0	24	-7	-24	2	2
O=C(C1COc2ccccc2O1)N1CCCCC1 (centres undefined)	1	8	-6	-1	1	x
O=S1(=O)CCN(Cc2ccncc2)CC1	1	x	x	-2	x	x
O=C(O)c1cccc(NC(=O)c2ccc(Cl)c(S(=O)(=O)N3CCCCCC3)c2)c1	2	18	-10	46	17	-11
CC(=O)Nc1cc(-c2ccc(CO)cc2)cn2c(-c3ccc(F)c(Cl)c3)cnc12	5	x	x	54*	x	x
COc1ccc(-c2noc(COc3ccccc3OC)n2)cc1OC	0	47*	-7	-16	4	8
O=C(Nc1ccc([N+](=O)[O-])cc1)Nc1cnccn1	6	67*	2	-11	6	13
O=C(Nc1ccncc1)c1ccc2c(c1)C(=O)N(CC1CCCO1)C2=O (centres undefined)	36	53*	-16	35	-14	-9
CCOc1cc(S(=O)(=O)Nc2ccc(CC)cc2)ccc1Cl	0	12	42*	14	-3	-12
CN(NS(=O)(=O)c1ccc(Cl)cc1)c1nc(C(F)(F)F)nc2ccccc12	5	55*	4	-15	-21	-2
O=C(NNC(=O)c1ccccc1O)c1ccc(-c2ccc([N+](=O)[O-])cc2)o1	15	55*	17	41	3	x
COc1ccc(C2c3sc(=O)[nH]c3SC3C4CCC(C4)C23)cc1 (centres undefined)	14	6	-8	-13	-33	-15
CC1=Nc2ccccc2/C1=C/c1c(N)n2c(S(=O)(=O)C(C)C)nsc2nc1=O	2	9	-6	6	-18	-2
CCOc1ccc(/C=N/NC(=O)c2cc3c(OC)cccc3[nH]2)cc1	5	24	8	22	-19	-6
N#CCS(=O)(=O)c1cccc[n+]1[O-]	3	x	x	-11	x	x
CCCCC(=O)N(C)c1c(CC)nc2c(OCC(=O)C(C)(C)C)cccn12	1	x	x	-15	x	x
COc1ccc(CCn2c(=N)c(C(=O)NCCN3CCOCC3)cc3c(=O)n4cccc(C)c4nc32)cc1OC	2	42	7	-7	-4	-16
COc1ccc(C(=O)N2CCCC(c3cc(C(=O)NCc4cccnc4)no3)C2)cc1 (centres undefined)	3	x	x	-35	x	x
CC(=O)Nc1cccc(NC(=O)c2cccc3cccnc23)c1	3	71*	-15	10	14	6
CC(=O)c1ccc(NC(=S)NCc2ccc(Cl)cc2Cl)cc1	25	30	40*	26	40*	8
CCOc1ccc(NC(=O)CN(C)C(=O)c2cc(-c3ccco3)nc3ccccc23)cc1OCC	10	x	x	52*	x	x

Screens as filed in PubChem.
